According to ChEMBL document CHEMBL1932985, “Identification of biaryl sulfone derivatives as antagonists of the histamine H₃ receptor: discovery of (R)-1-(2-(4'-(3-methoxypropylsulfonyl)biphenyl-4-yl)ethyl)-2-methylpyrrolidine (APD916)” (Bioorg Med Chem Lett, 2012):
One block for each molecule: values may come before it. Active and inactive are the calls of the source. The rule behind the calls is not given here.

How the values were obtained:
[1] = target: hERG (KCNH2) (Homo sapiens, UniProt Q12809); experiment: Inhibition of human ERG at 3 uM by patch-clamp assay
[2] = target: Histamine H3 receptor (Rattus norvegicus, UniProt Q9QYN8); experiment: Displacement of N-[3H]-methylhistamine from histamine H3 receptor in rat cortex membranes; format: cell membranes, Membrane
[3] = tested on: Rattus norvegicus; experiment: Inhibition of RAMH-induced dipsogenia in po dosed Sprague-Dawley rat administered 30 mins prior to RAMH challenge measured up to 20 mins; format: functional; details: read-out: MED
How it was run: (§1)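 Rats given compound orally 0.5 h (or, for duration of action, at selected times up to 6 h) before RAMH 10 mg/kg SC; water consumed over 20 min measured. Screening doses 1 or 0.3 mg/kg PO, also 0.1 mg/kg; duration study at 0.6 mg/kg PO. MED = minimum dose fully inhibiting drinking; means ± SEM.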

[4] = Half life in Sprague-Dawley rat at 10 mg/kg, iv by LC-MS/MS analysis; format: ADME, organism-based; set-up: dose 10 mg/kg, route intravenous; details: in vivo
How it was run: (§2)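 Rat PK after IV and PO dosing; plasma Cmax, Tmax, IV half-life and Vss determined; oral bioavailability from AUCpo/AUCiv. Metabolite exposure determined after a 3 mg/kg PO parent dose.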

[5] = Tmax in Sprague-Dawley rat at 10 mg/kg, po and iv by LC-MS/MS analysis; format: ADME, organism-based; set-up: dose 10 mg/kg, route oral; details: in vivo
How it was run: (§3)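 Rats were given the compound both IV and PO in a routine PK study. Tmax came from the PO arm and Vss from the IV arm.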

[6] = tested on: Rattus norvegicus; experiment: Volume of distribution at steady state in Sprague-Dawley rat at 10 mg/kg, po and iv by LC-MS/MS analysis; format: ADME, organism-based; set-up: dose 10 mg/kg, route oral; details: in vivo; how it was run: as §3
[7] = Ratio of drug level in brain to plasma in Sprague-Dawley rat at 10 mg/kg, po and iv after 0.75 to 3 hrs by LC-MS/MS analysis; format: ADME, organism-based; set-up: dose 10 mg/kg, route oral; details: read-out: BPR
How it was run: (§4)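 Brain (µg/mg) and plasma (µg/mL) levels were measured after oral dosing, with three rats per time point. The b/p ratio was the mean of the nine individual ratios.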

[8] = Cmax in Sprague-Dawley rat plasma at 10 mg/kg, po and iv by LC-MS/MS analysis; format: ADME, organism-based; set-up: dose 10 mg/kg, route oral; how it was run: as §2
[9] = Oral bioavailability in Sprague-Dawley rat at 10 mg/kg by LC-MS/MS analysis; format: ADME, organism-based; details: in vivo; how it was run: as §2
[10] = tested on: Rattus norvegicus; experiment: Inhibition of RAMH-induced dipsogenia in Sprague-Dawley rat at 0.6 mg/kg, po administered 30 mins prior to RAMH challenge measured up to 20 mins; format: functional, organism-based; set-up: dose 0.6 mg/kg; how it was run: as §1
[11] = tested on: Rattus norvegicus; experiment: Inhibition of RAMH-induced dipsogenia in Sprague-Dawley rat at 0.6 mg/kg, po administered 1 hr prior to RAMH challenge measured up to 20 mins; format: functional, organism-based; set-up: dose 0.6 mg/kg; how it was run: as §1
[12] = tested on: Rattus norvegicus; experiment: Inhibition of RAMH-induced dipsogenia in Sprague-Dawley rat at 0.1 mg/kg, po administered 30 mins prior to RAMH challenge measured up to 20 mins; format: functional, organism-based; set-up: dose 0.1 mg/kg; how it was run: as §1
[13] = tested on: Rattus norvegicus; experiment: Tmax in Sprague-Dawley rat assessed as (R)-3-(4'-(2-(2-methylpyrrolidin-1-yl)ethyl)biphenyl-4-ylsulfonyl)propan-1-ol level at 3 mg/kg, po and iv by LC-MS/MS analysis; format: ADME, organism-based; set-up: dose 3 mg/kg, route oral; details: in vivo
How it was run: (§5)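 Exposure to the hydroxylated metabolite was measured after the propyl parent was given to rats at 3 mg/kg PO. Brain (µg/mg) and plasma (µg/mL) levels were taken at 3 time points, and the ratio was the mean.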

[14] = Tmax in Sprague-Dawley rat at 3 mg/kg, po and iv by LC-MS/MS analysis; format: ADME, organism-based; set-up: dose 3 mg/kg, route oral; details: in vivo; how it was run: as §3
[15] = Cmax in Sprague-Dawley rat plasma at 3 mg/kg, po and iv by LC-MS/MS analysis; format: ADME, organism-based; set-up: dose 3 mg/kg, route oral; how it was run: as §2
[16] = Half life in Sprague-Dawley rat at 3 mg/kg, iv by LC-MS/MS analysis; format: ADME, organism-based; set-up: dose 3 mg/kg, route intravenous; details: in vivo; how it was run: as §2
[17] = Ratio of (R)-3-(4'-(2-(2-methylpyrrolidin-1-yl)ethyl)biphenyl-4-ylsulfonyl)propan-1-ol level in brain to plasma in Sprague-Dawley rat at 3 mg/kg, po and iv after 0.75 to 3 hrs by LC-MS/MS analysis; format: ADME, organism-based; set-up: dose 3 mg/kg, route oral; how it was run: as §5
[18] = tested on: Plasma; experiment: Cmax in Sprague-Dawley rat plasma assessed as (R)-3-(4'-(2-(2-methylpyrrolidin-1-yl)ethyl)biphenyl-4-ylsulfonyl)propan-1-ol level at 3 mg/kg, po and iv by LC-MS/MS analysis; format: ADME, organism-based; set-up: dose 3 mg/kg, route oral; details: in vivo; how it was run: as §2
[19] = tested on: Rattus norvegicus; experiment: Volume of distribution at steady state in Sprague-Dawley rat at 3 mg/kg, po and iv by LC-MS/MS analysis; format: ADME, organism-based; set-up: dose 3 mg/kg, route oral; details: in vivo; how it was run: as §3
[20] = Oral bioavailability in Sprague-Dawley rat at 3 mg/kg by LC-MS/MS analysis; format: ADME, organism-based; details: in vivo; how it was run: as §2
[21] = target: Voltage-gated inwardly rectifying potassium channel KCNH2 (Homo sapiens, UniProt Q12809); experiment: Inhibition of human ERG by patch-clamp assay
[22] = tested on: Rattus norvegicus; experiment: Inhibition of RAMH-induced dipsogenia in Sprague-Dawley rat at 0.6 mg/kg, po administered 6 hrs prior to RAMH challenge measured up to 20 mins; format: functional; how it was run: as §1
[23] = Tmax in Sprague-Dawley rat at 1 mg/kg, po and iv by LC-MS/MS analysis; format: ADME, organism-based; set-up: dose 1 mg/kg, route oral; details: in vivo; how it was run: as §3
[24] = tested on: Rattus norvegicus; experiment: Volume of distribution at steady state in Sprague-Dawley rat at 1 mg/kg, po and iv by LC-MS/MS analysis; format: ADME, organism-based; set-up: dose 1 mg/kg, route oral; details: in vivo; how it was run: as §3
[25] = Oral bioavailability in Sprague-Dawley rat at 1 mg/kg by LC-MS/MS analysis; format: ADME, organism-based; details: in vivo; how it was run: as §2
[26] = Ratio of drug level in brain to plasma in Sprague-Dawley rat at 1 mg/kg, po and iv after 0.75 to 3 hrs by LC-MS/MS analysis; format: ADME, organism-based; set-up: dose 1 mg/kg, route oral; details: read-out: BPR; how it was run: as §4
[27] = Half life in Sprague-Dawley rat at 1 mg/kg, iv by LC-MS/MS analysis; format: ADME, organism-based; set-up: dose 1 mg/kg, route intravenous; details: in vivo; how it was run: as §2
[28] = Cmax in Sprague-Dawley rat plasma at 1 mg/kg, po and iv by LC-MS/MS analysis; format: ADME, organism-based; set-up: dose 1 mg/kg, route oral; how it was run: as §2

Chain of Histamine H3 receptor (Q9QYN8 whole entry): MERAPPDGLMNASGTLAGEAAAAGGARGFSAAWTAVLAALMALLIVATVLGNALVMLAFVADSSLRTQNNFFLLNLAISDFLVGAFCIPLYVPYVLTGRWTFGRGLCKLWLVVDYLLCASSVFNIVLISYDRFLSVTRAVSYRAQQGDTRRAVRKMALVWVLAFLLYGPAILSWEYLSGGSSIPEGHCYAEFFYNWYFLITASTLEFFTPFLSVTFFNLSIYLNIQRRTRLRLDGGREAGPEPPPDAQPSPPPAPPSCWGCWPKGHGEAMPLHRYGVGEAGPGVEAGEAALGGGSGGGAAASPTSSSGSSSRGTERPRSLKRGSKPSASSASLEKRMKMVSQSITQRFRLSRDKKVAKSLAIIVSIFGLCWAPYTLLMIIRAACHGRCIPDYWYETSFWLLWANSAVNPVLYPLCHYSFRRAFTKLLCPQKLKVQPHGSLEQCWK
Chain of hERG (KCNH2) (Q12809 whole entry): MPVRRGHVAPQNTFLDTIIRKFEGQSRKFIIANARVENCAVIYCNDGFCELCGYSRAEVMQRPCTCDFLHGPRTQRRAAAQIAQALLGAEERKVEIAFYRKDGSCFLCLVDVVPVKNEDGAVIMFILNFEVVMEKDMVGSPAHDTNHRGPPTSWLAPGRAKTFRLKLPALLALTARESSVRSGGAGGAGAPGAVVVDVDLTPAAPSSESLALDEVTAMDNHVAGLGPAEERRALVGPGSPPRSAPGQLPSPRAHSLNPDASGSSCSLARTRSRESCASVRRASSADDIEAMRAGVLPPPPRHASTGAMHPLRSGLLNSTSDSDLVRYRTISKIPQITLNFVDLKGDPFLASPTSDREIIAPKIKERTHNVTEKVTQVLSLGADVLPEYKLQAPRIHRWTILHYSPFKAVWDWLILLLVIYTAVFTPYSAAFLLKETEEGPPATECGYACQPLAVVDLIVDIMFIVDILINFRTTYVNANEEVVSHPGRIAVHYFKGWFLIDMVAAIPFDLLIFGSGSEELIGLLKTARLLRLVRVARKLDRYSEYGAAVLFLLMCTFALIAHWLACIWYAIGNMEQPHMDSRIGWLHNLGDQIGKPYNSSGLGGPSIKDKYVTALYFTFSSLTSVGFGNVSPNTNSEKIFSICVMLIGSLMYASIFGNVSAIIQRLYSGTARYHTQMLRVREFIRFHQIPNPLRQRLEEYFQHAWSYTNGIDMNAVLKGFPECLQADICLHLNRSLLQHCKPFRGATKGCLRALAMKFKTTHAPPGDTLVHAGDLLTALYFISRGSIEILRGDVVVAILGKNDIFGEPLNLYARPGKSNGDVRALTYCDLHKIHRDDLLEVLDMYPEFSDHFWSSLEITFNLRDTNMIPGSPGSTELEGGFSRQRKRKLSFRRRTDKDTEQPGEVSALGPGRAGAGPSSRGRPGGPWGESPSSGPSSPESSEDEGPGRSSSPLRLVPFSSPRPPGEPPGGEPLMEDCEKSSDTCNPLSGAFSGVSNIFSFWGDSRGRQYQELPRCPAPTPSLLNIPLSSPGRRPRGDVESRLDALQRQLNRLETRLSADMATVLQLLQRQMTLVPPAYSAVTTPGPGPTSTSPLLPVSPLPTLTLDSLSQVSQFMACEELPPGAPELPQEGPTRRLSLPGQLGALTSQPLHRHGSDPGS
Chain of Voltage-gated inwardly rectifying potassium channel KCNH2 (Q12809 whole entry): as above

Ki [2]: 0.6 nM
Structure (SMILES): C[C@@H]1CCCN1CCc1ccc(-c2ccc(S(=O)(=O)Cc3ccccc3)cc2)cc1
inhibition at 3 µM [1]: 95%

Ki [2]: 13.2 nM
Structure (SMILES): COCCS(=O)(=O)c1ccc(-c2ccc(CCN3CCC[C@@H]3C)cc2)cc1

Ki [2]: 1.1 nM
Structure (SMILES): C[C@@H]1CCCN1CCc1ccc(-c2ccc(S(=O)(=O)C3CCOCC3)cc2)cc1
minimal effective dose [3]: 1 mg/kg

Ki [2]: 1 nM
Structure (SMILES): CCOCCS(=O)(=O)c1ccc(-c2ccc(CCN3CCC[C@H]3C)cc2)cc1
minimal effective dose [3]: 0.3 mg/kg | inhibition at 3 µM [1]: 45%

half-life [4]: 216 min | Tmax [5]: 240 min | Vdss [6]: 19.8 L/kg | Kp [7]: 3.03 | Cmax [8]: 218 ng/mL | Ki [2]: 1.3 nM | bioavailability [9]: 100%
Structure (SMILES): C[C@@H]1CCCN1CCc1ccc(-c2ccc(S(C)(=O)=O)cc2)cc1
minimal effective dose [3]: 0.3 mg/kg

Structure (SMILES): COCCS(=O)(=O)c1ccc(-c2ccc(CCN3CCC[C@H]3C)cc2)cc1 [listing 1 of 2 here]
inhibition [10]: Active | inhibition [11]: Active | inhibition [12]: inactive

Tmax [13]: 180 min | Tmax [14]: 6 min | Cmax [15]: 6 ng/mL | half-life [16]: 18 min | BPR [17]: 0.7 | Cmax [18]: 449 ng/mL | Vdss [19]: 5.9 L/kg | bioavailability [20]: < 0.1% | Ki [2]: 0.6 nM
Structure (SMILES): CCCS(=O)(=O)c1ccc(-c2ccc(CCN3CCC[C@H]3C)cc2)cc1
minimal effective dose [3]: 0.3 mg/kg

half-life [4]: 42 min | Tmax [5]: 18 min | Vdss [6]: 7.6 L/kg | Kp [7]: 1.73 | Cmax [8]: 184 ng/mL | Ki [2]: 1.4 nM | bioavailability [9]: 68.5%
Structure (SMILES): COCCS(=O)(=O)c1ccc(-c2ccc(CCN3CCC[C@H]3C)cc2)cc1 [listing 2 of 2 here]
IC50 [21]: 7400 nM | inhibition in vivo at 0.6 mg/kg [22]: < 20% | minimal effective dose [3]: 0.3 mg/kg | inhibition at 3 µM [1]: 29%

Ki [2]: 1 nM
Structure (SMILES): C[C@@H]1CCCN1CCc1ccc(-c2ccc(S(=O)(=O)C3CCCC3)cc2)cc1

Tmax [23]: 30 min | Vdss [24]: 5 L/kg | bioavailability [25]: 53.6% | Ki [2]: 1.2 nM | Kp [26]: 0.72 | half-life [27]: 192 min | Cmax [28]: 122 ng/mL
Structure (SMILES): C[C@@H]1CCCN1CCc1ccc(-c2ccc(S(=O)(=O)CCO)cc2)cc1
minimal effective dose [3]: 1 mg/kg
